Screening data (PubChem)
Compounds with a hit are over-represented: about 2.6% of the library has one in this group of screens.
NR2E3 ag-1: NR2E3 agonists in two-hybrid cells, primary screen, cell-based, luminescence, CHO-S, Gal4-NCOR/VP16-NR2E3; Photoreceptor-specific nuclear receptor (Homo sapiens), Q9Y5X4; luciferase; inhibition of corepressor binding, % at 3.98 µM; 0.35% of 360,000 active; AID 602229, 2012;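 active = inhibition above the mean of all tested compounds plus 3 SD, cut at about 70% in these data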;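 also: 0% = DMSO with NR2E3 transfected cells and 100% = cells lacking NR2E3 construct; higher means lower luciferase signal from less NR2E3 corepressor binding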
Target sequence (Q9Y5X4 whole entry, looked up, the tested form may be a part): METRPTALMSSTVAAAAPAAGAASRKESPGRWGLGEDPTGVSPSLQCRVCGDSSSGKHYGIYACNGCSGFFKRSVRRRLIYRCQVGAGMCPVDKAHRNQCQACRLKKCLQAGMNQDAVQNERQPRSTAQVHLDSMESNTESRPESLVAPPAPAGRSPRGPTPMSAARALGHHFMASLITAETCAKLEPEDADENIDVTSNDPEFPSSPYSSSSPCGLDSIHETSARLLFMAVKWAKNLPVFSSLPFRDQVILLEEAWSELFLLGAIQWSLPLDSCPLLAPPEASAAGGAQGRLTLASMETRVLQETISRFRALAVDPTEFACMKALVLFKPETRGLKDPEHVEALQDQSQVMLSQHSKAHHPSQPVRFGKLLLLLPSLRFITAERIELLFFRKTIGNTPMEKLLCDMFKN
PG9 binder: binders of HIV-1 gp120 antibody PG9, primary screen, biochemical, TR-FRET | HIV-1 gp120 / PG9 antibody interaction | TR-FRET gp120-PG9 antibody binding | inhibition, % at 6.7 µM | 0.43% of 360,000 active | AID 624416, 2012; in the data active = inhibition above about 8.5%
rCAG RNA binder: binders of r(CAG) RNA repeats, primary screen, biochemical, fluorescence; inhibition, % at 3 µM; 1.3% of 370,000 active; r(CAG) RNA repeat, TO-PRO-1 dye displacement fluorescence;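 active = inhibition above the plate cutoff, the mean of all test compounds on that plate plus 3 SD, cut at about 35% in these data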;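 also: 0% = DMSO alone and 100% = 100 µM mitoxantrone as full dye displacement; higher means more dye released from RNA so lower well fluorescence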
Rev-erbA mod: modulators of Rev-erb alpha DNA binding, primary screen, biochemical, FITC-DNA, fluorescence polarization, uHTS; activity, % at 10 µM; Nuclear receptor subfamily 1 group D member 1 (Homo sapiens), P20393; 0.79% of 370,000 active; Rev-erbα–FITC-DNA binding, 90 min; AID 1259318, 2017;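 active = activity above about 14%, limit read from the data; passing the limit was not always enough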;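 also: 0% = DMSO wells with 35 nM protein and 100% = DMSO wells with 750 nM protein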
NR2E3 ag-2: inhibitors of NR2E3-RetCOR corepressor binding, primary screen, NR2E3 agonist project, biochemical, TR-FRET, GST-NR2E3, biotin-RetCOR. Photoreceptor-specific nuclear receptor (Homo sapiens), Q9Y5X4. 1536-well. inhibition of corepressor binding, % at 4.78 µM. 0.12% of 320,000 active. AID 2300, 2010;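 active = percent inhibition above the cutoff of mean plus 3 SD of all tested compounds, set per screening campaign, cut at about 20% in these data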;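 also: 0% = DMSO wells and 100% = biotin wells as full block of FRET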
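System: GST-tagged NR2E3 plus biotinylated RetCOR corepressor; Buffer or medium: pH 7.5 Tris-based buffer; Probe or stimulus: RetCOR corepressor, biotinylated, 7 nM; Doses: compound at 4.8 µM, single dose; Schedule: 5 h incubation at 4 °C; Technique: time-resolved FRET; Evaluation: percent inhibition of TR-FRET ratio; Replication: one well per compound, singlicate testing.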
PG9 bind confirm: binders of anti-gp120 antibody PG9, confirmation, biochemical, TR-FRET. TR-FRET PG9 antibody binding. inhibition, % at 6.7 µM. shares compounds with PG9 binder. 90% of 1,500 active; in the data active = inhibition above about 9%
PGV04 Ab binding: binders of control antibody PGV04, counter-screen for PG9 antibody binder project, biochemical, TR-FRET, distinct HIV envelope site. shares compounds with PG9 binder. TR-FRET PGV04 antibody-gp120 binding. inhibition, % at 6.7 µM. 95% of 1,500 active; in the data active = inhibition above about 9.5%
PG9 bind DR: small-molecule binders of antibody PG9, dose response, biochemical, TR-FRET, HIV-1 gp120 antibody | shares compounds with PG9 binder | TR-FRET PG9 antibody-gp120 binding inhibition | IC50, µM | 95 tested, under 10 active; in the data active = IC50 below about 10 µM
PGV04 binding DR: binders of control antibody PGV04, dose response, counter-screen for PG9 antibody binder project, biochemical, TR-FRET, distinct HIV envelope site; shares compounds with PG9 binder; TR-FRET binding to control antibody PGV04; IC50, µM; 20% of 95 active; AID 651937, 2012
PG126 binding DR: binders of control antibody PG126, dose response, counter-screen for PG9 antibody binder project, biochemical, TR-FRET, distinct HIV envelope site; shares compounds with PG9 binder; TR-FRET binding to antibody PG126, counterscreen; IC50, µM; 20% of 95 active
An asterisk follows results filed as active; i = inactive; nt = no result shown. Rule as the data show it, unless noted: active = IC50 below about 9 µM; inactive = the rest.

SMILES	NR2E3 ag-1	PG9 binder	rCAG RNA binder	Rev-erbA mod	NR2E3 ag-2	PG9 bind confirm	PGV04 Ab binding	others
O=C(NCCC1CCCCN1S(=O)(=O)c1ccc(F)cc1)C(=O)Nc1ccccc1F (stereo not given)	5	10*	-4	0	1	4	7
O=C(CSc1nc2ccccc2c(=O)n1Cc1ccc(Cl)cc1)NCc1cccs1	-15	17*	-1	15	4	21*	30*
CCOc1ccc(C(=O)Nc2ccc(NC(=O)c3ccco3)c(Cl)c2)cc1Br	-30	36*	7	11	-34	32*	44*
CCOc1ncccc1C(=O)Nc1ccc(S(=O)(=O)N2CCCC2)cc1	11	9.6*	-2	15	0	13*	18*
Cc1ccc(NC(=O)C2(C)CCN2CCc2ccccc2)cc1O (stereo not given)	4	1	-2	1	nt	nt	nt
CCOc1cc2[nH]c(=S)n(Cc3ccc(C(=O)NCCCOC)cc3)c(=O)c2cc1OCC	-14	23*	4	13	-1	8	13*
CC1(C)Cc2c(C#N)c(SCC(=O)c3ccccc3)nc(N3CCOCC3)c2CO1	-1	42*	0	-5	1	9.3*	86*
CCCCC(=O)Nc1ccc(C(=O)Nc2ccc(S(=O)(=O)N3CCCC3)cc2)cc1	15	18*	0	9	6	19*	38*
Cc1ccccc1C1=CC(=O)CC(C)(C)C1=O	nt	0	2	-1	nt	nt	nt
C=CC[C@]1(O)C(=O)N(c2ccccc2)c2ccccc21	nt	nt	0	3	nt	nt	nt
O=C(NC(=S)Nc1ccccc1N1CCOCC1)c1sc2ccccc2c1Cl	-13	-1	1	2	3	nt	nt
COc1ccc(C(=O)CC(=O)c2ccc(F)cc2)cc1	-105	1	3	-2	1	nt	nt
COc1ccc(C(=O)N/N=C(\C)c2ccc3c(c2)C2C=CCC2C(c2ccccc2)N3)cc1 (stereo not given)	-27	nt	nt	nt	-5	nt	nt
CCSc1nnc(NC(=O)C(Cc2ccccc2)n2cccc2)s1 (stereo not given)	-7	10*	4	13	-1	21*	21*	PG9 bind DR=>67;PGV04 binding DR=i;PG126 binding DR=>22
COc1ccc2cc(Br)ccc2c1CC(=O)NC(C)(C)C	6	13*	-7	5	13	21*	25*
CC(C(=O)Nc1ccc(S(=O)(=O)N2CCCC2)cc1)N1CCCC(C(N)=O)C1 (stereo not given)	-11	4	-4	5	nt	nt	nt
CC1CCCC(NC(=O)COC(=O)c2ccccc2Sc2ccccc2C#N)C1C (stereo not given)	-20	12*	0	21	5	29*	48*
CCn1c(SCc2nc3ccccc3c(=O)[nH]2)nc2ccccc2c1=O	3	-1	3	2	-2	nt	nt
Cc1ccc(NC(=O)CSc2nnc(-c3ccncc3)n2C)cc1C	5	17*	-1	4	-1	15*	40*
COc1cccc(NC(=O)Cn2c3ccc(OC)cc3c3nc4n(c(=O)c32)CCS4)c1	5	14*	9	19	3	31*	25*	PG9 bind DR=>67;PGV04 binding DR=9*;PG126 binding DR=i
Cc1ccc(NC(=O)CN(C)C(=O)c2cc3c(s2)CCCCC3)cc1	-10	3	3	-4	6	nt	nt
O=C(CSc1nc(-c2ccccc2)nc2ccccc12)Nc1cccc(C(=O)O)c1	-36	16*	31	-3	10	15*	22*
CCOC(=O)CNC(=O)N(C)[C@H]1C[C@H]2c3[nH]c4c(-c5ccccc5)cccc4c3CCN2C(=O)[C@H]1[C@H](C)O	nt	3	6	-1	nt	nt	nt
O=c1[nH]c(SCc2nc3ccccc3c(=O)n2-c2ccccc2)nc2ccccc12	1	13*	1	5	0	22*	28*
CC(=O)Oc1cc(C)c(OC(C)=O)c2ccccc12	nt	nt	nt	-7	nt	nt	nt
SMILES	NR2E3 ag-1	PG9 binder	rCAG RNA binder	Rev-erbA mod	NR2E3 ag-2	PG9 bind confirm	PGV04 Ab binding	others
Cc1ccc(NC(=O)COC(=O)c2cc(Cl)ccc2Cl)c(Br)c1	-10	22*	4	4	9	31*	40*
Cc1ccc(S(=O)(=O)Nc2nc3ccccc3nc2Nc2cccc(S(=O)(=O)N3CCCC3)c2)cc1	-7	9.8*	21	1	-1	12*	14*
O=C(Nc1ccc(F)cc1)c1cc(-c2ccccn2)nc2c(Cl)cccc12	-14	18*	2	5	1	33*	69*
COc1ccc(S(=O)(=O)NC(=O)C2(C)CCN2C(=O)CC2CC2)cc1 (stereo not given)	2	1	-1	4	nt	nt	nt
COc1cccc(C(=O)NCCN2C(=O)C3C4C=CC(C4)C3C2=O)c1 (stereo not given)	nt	nt	1	6	nt	nt	nt
COc1cc(NS(=O)(=O)c2ccc(NC(=O)c3cccs3)cc2)nc(OC)n1	-29	1	15	-3	-1	nt	nt
O=C(CSc1nc2ccccc2c(=O)[nH]1)NCc1ccc(Cl)cc1	-32	12*	4	-1	2	24*	27*
Cc1nn(C2CCS(=O)(=O)C2)c(C)c1CN(C)C(=O)c1ccc(F)cc1 (stereo not given)	6	-1	2	-8	nt	nt	nt
